Laboratory results as given in ChEMBL document CHEMBL4513216, “Probing the Open Global Health Chemical Diversity Library for Multistage-Active Starting Points for Next-Generation Antimalarials” (ACS Infect Dis, 2020).

Assay: Toxicity liver stage against HepG2, at 10uM
Type: cell-based
Set-up: test concentration 10 uM, cell line HepG2-A16-CD81EGFP
Conditions: human, HepG2-A16-CD81EGFP cells; read-out: INHIBITION
In short: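 Uninfected HepG2-A16-CD81EGFP cells, 3 × 10^3 per well, 1536-well, plated on prespotted compound at 10 μM final, parasite-free screening media added to match infected plates; puromycin 10 μM positive, DMSO 0.5% negative; run in parallel with 48 h PbLuc assay at 37 °C, 5% CO2; viability by CellTiter-Glo luminescence, normalized to controls.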

SMILES	cytotoxicity at 10 µM [%]
CN(Cc1cccs1)C(=O)CN1C(=O)c2cc(Cl)c(Cl)cc2C1=O	-6.13
COCc1ncn2c1CN(S(=O)(=O)c1ccc(C)cc1)CC2	-1.18
Cc1nn(CCO)c(C)c1CNC1CCc2c(Cl)cccc21 (configuration not stated)	-6.34
CCc1cc(O)n2nc(C3CCN(C(=O)c4ccncc4)CC3)cc2n1	3.51
CN(C)Cc1cc(=O)n2c(n1)CN(Cc1ccco1)CCC2	7.07
O=C(NCc1ccccn1)NCC(O)c1ccccc1C(F)(F)F (configuration not stated)	-0.36
Cn1ccnc1-c1noc(NCc2ccc3c(c2)OCCO3)n1	-0.408
Cc1nc(N2C[C@@H](CN3CCCN(C)CC3)[C@@H](CO)C2)c2sccc2n1	-8.64
COc1cccc(CCC2CCCCN2)c1 (configuration not stated)	-1.73
Cc1ccc([C@]2(O)CC[C@H]3CN(Cc4cccc(F)c4F)C[C@H]32)nc1	-8.38
CN(Cc1ccc(C#N)cc1)C(=O)c1ccn(C)c(=O)c1	-2.81
Cc1ccc(C(C)NC(=O)Nc2ccccc2CN2CCOCC2)o1 (configuration not stated)	3.25
CC(C)CS(=O)(=O)CCNC(=O)Nc1cccc2ncccc12	-11
CN(C)CCNc1cc(-c2ccccc2C(N)=O)c2cc[nH]c2n1	0.343
OCCC[C@@H]1CN(c2ncc(Cl)cc2Cl)CC[C@@H]1N1CCOCC1	4.24
CN(C)C(=O)c1n[nH]c2c1CN(CC1CCC1)C2	-2.22
O=C(CN1CCN(CCO)CC1)NC(C1CC1)C1CC1	-6.56
CNC(=O)C1Cn2ccnc2C2(CCN(C(=O)c3ccccn3)CC2)O1 (configuration not stated)	-144
CCCn1nccc1C(=O)N1CCN(C2CCc3ccccc3C2)CC1 (configuration not stated)	-130
CN(c1ncc(C(N)=O)cc1Cl)C1CCC(c2ccccc2)CC1 (configuration not stated)	38.8
CCn1cc2c(n1)CN(Cc1ccc(F)cc1)CC2COCC1CC1 (configuration not stated)	-69
CNC(=O)C1(c2cnccn2)CCCN1C(=O)c1ccccc1OC (configuration not stated)	3.1
NC(=O)C(NCCc1ccc(Cl)s1)c1ccccc1 (configuration not stated)	6.13

SMILES	cytotoxicity at 10 µM [%]
Cc1ccc2c(c1)OCCCC2NCc1nnc2n1CCCCC2 (configuration not stated)	-7.89
Cc1cc(-c2ccc(=O)n(CCNC(=O)C3CCCCC3)n2)c(C)o1	-3.73
c1ccc(Cc2nc(CNC3CCC4(CCNCC4)CC3)no2)cc1	-17
CCCNC(c1ccc(F)cc1)c1cccnc1 (configuration not stated)	3.41
Cc1csc(NC(=O)CN(C)CCOc2cccc(F)c2)n1	0.115
O=C(C1CCOC1)N1CCC2(CCN(Cc3nccs3)C2)CC1 (configuration not stated)	-74.8
c1csc(CN2CCCn3cnc(COCC4CC4)c3C2)n1	9.7
Cc1ccc(N2CC[C@@H]3CN(Cc4cc[nH]n4)C[C@@H]3C2)nn1	3.47
CCn1ncc(NC(=O)CCn2ncc3c(Cl)cccc32)c1C	7.74
O=C(N1CCOCC1)N1CCC2(CC1)CN(c1ccccn1)CCO2	-78.2
Cn1c(N2CC[C@H](O)C2)nc2cc(C(N)=O)ccc21	5.83
Cc1noc(C2CCCN(C(=O)c3ccc(Br)o3)C2)n1 (configuration not stated)	1.73
O=C(c1cccc2cc[nH]c12)N1CCC2(CCOC2)C1 (configuration not stated)	-152
CN(Cc1ccco1)[C@@H]1CN(Cc2cnn(C)c2)[C@@H]2CCCO[C@H]12	-75.8
Cn1cnn(CC(=O)NCc2ccccc2F)c1=O	2.4
CCS(=O)(=O)N1CCC2(CCCN(c3ncc(F)cn3)C2)C1 (configuration not stated)	10.3
OCCN1CCN(Cc2coc(-c3ccccc3Cl)n2)CC1	-7.57
COCCNC(=O)[C@]12COC[C@H]1CN(C1CCOCC1)C2	-109
CN(C)C(=O)N1C[C@H]2CC[C@@H](C1)N(C(=O)CCCn1cncn1)C2	-12.2
COc1ccc(C(=O)Nc2ccccc2-c2ccc(=O)n(C)n2)nn1	2.18
O=C(c1ccc(-n2ccnc2)nn1)N1CCCC1CCc1ccccc1 (configuration not stated)	8.57
C[C@@H]1CN(C(=O)c2ccncc2)CC[C@@]1(O)C1CCOCC1	0.301
COCC(O)CN1CCC(=O)N(CC2CC2)Cc2ccccc21 (configuration not stated)	2.76

SMILES	cytotoxicity at 10 µM [%]
COc1cc(N2CC3(CCN(S(C)(=O)=O)C3)C2)ncn1	9.43
CNS(=O)(=O)CCN1CC(c2ccccc2)(c2ccccc2)CCC1=O	-7.91
Cc1cc(C)c(CNC(=O)C(C)Oc2ccccc2F)c(=O)[nH]1 (configuration not stated)	6.99
Cc1ccc2c(c1)N(C(=O)C1CCCOC1)CCC2 (configuration not stated)	5
CN1CC(=O)N(c2ccsc2)CC12CCN(C(=O)c1ccc[nH]1)C2 (configuration not stated)	-71.8
CCC(O)CN1CCN(C(=O)c2ccc(Cn3cccc3)cc2)CC1 (configuration not stated)	-6.54
CCC1CN(CCCNS(C)(=O)=O)c2ccccc2O1 (configuration not stated)	-7.03
Cn1cc(CN2CCc3nc4sccc4c(=O)n3CC2)cn1	-2.19
Cc1ncc(CNC(=O)N(CCCO)C2CCc3ccccc32)s1 (configuration not stated)	-12.9
Cc1ccc2c(c1)CCC21CCN(CCO)CC1	-0.675
Cc1ncc(CN2CCC3(CCCN(CC4CCC4)C3)C2)cn1 (configuration not stated)	-6.7
COc1ccc(C(=O)NCCc2nnc3ccccn23)c(OC)c1	9.6
CCN1C[C@H]2[C@@H](C1)N(c1ncc(F)cn1)CC[C@H]2OC	3.5
CN(C)c1ncccc1C(=O)N1CCc2c(ncn2C2CC2)C1	1.28
NS(=O)(=O)c1ccc(N2CCN(CCCc3cn[nH]c3)CC2)cc1	-145
Cc1cc(NC(=O)c2nn(C3CCS(=O)(=O)C3)c3c2CCCC3)no1 (configuration not stated)	3.85
O=C(CCN1CCc2ccccc21)N1C[C@@H](O)[C@H](N2CCCC2)C1	-17.8
COCCS(=O)(=O)Nc1ccc(-n2nccc2C(F)(F)F)cc1	1.26
OCCn1cc(CN2CCN(CCOc3cccc(F)c3)CC2)cn1	-10.9
COc1ccc(-c2nc(C)cc(SCC(N)=O)n2)cc1	5.64
Fc1cccc(Cl)c1CN1CCn2c(nnc2C2CC2)C1	8.7
Clc1ccc2oc(C3CCN(Cc4cccnc4)CC3)nc2c1	9.82
Cc1nc(C)n(CC2CN(Cc3ccncc3)Cc3nccn3C2)n1 (configuration not stated)	-142

SMILES	cytotoxicity at 10 µM [%]
CCn1cncc1Cn1ncc2ccccc2c1=O	3.7
CC(NCc1cccc(S(=O)(=O)N(C)C)c1)c1cccnc1 (configuration not stated)	1.56
CC(C)c1nc(C2CCCN2CCOCC2CC2)no1 (configuration not stated)	1.8
Cc1noc(C)c1CCC(=O)N(C)C(C)c1cccs1 (configuration not stated)	7.93
Cn1cnn(Cc2ccccc2F)c1=O	-3.09
CN1C[C@@H](F)[C@@H](OCc2nc3ccccc3[nH]2)C1	5.34
Cc1nc(C)n(C2CCCN(C(=O)c3sccc3C3CC3)C2)n1 (configuration not stated)	-9.68
CCNC(=O)CN1CCc2c(Br)ccc(F)c2C1	4.34
CC(C)c1nc(C2CCCN(c3nccc(N4CCCC4)n3)C2)no1 (configuration not stated)	27.6
CN1CCN2C(=O)N(C3CCCCC3)C[C@H]2C1	-3.1
O=C(c1cc(C2CC2)[nH]n1)N1CCN(Cc2ccc3c(c2)OCO3)CC1	-2.32
CCn1c(NCc2ccccc2)nc2c(C)nn(C)c2c1=O	10.6
CC(C)n1nnc(CC(=O)NCC2(c3ccccc3F)CCOCC2)n1	2.35
O=C(c1cccs1)N1CCc2nnc(COc3cncnc3)n2CC1	8.13
Cc1ccc(C(=O)N(Cc2ccccc2F)C2CC2)c(=O)[nH]1	0.846
Cc1cc(C)n(CC2CCCCN2CC(=O)N(C)Cc2ccco2)n1 (configuration not stated)	-9.75
CCc1cc(C(=O)N[C@H]2CN(CCS(C)(=O)=O)C[C@@H]2C2CC2)[nH]n1	3.91
COCc1ccccc1C(=O)N1CCCC1Cn1nc(C)cc1C (configuration not stated)	-3.98
CC(C)c1nnc2n1CCN(CCS(=O)(=O)c1ccccc1)C2	-8.22
COc1ccc(Nc2ccc(C#N)cn2)cc1N1CCCC1=O	10.1
NCC(c1ccc(Cl)cc1)N1CCc2sccc2C1 (configuration not stated)	6.33
CCc1nc(NC2CCCN(C(=O)c3cccs3)C2)c2cnn(C)c2n1 (configuration not stated)	13.9
Cc1cnn(CCNCc2nc(-c3ccccc3Cl)no2)c1	-9.91

SMILES	cytotoxicity at 10 µM [%]
O=C(NCCNc1ncccn1)N1CCc2ccccc2C1	-5.65
OCc1ccccc1CNCC1CNc2ccnn2C1 (configuration not stated)	-11.9
CNC(=O)COC(=O)c1ccn(-c2ccc(Cl)c(Cl)c2)n1	20.9
CC(C)CCN1CCN(C(=O)c2cnccn2)CC1	0.365
CCc1nnc(Nc2cccc(C3CCN(C)CC3)n2)s1	-28.6
CCOCC1c2c(ncn2C)CCN1C(=O)c1cscn1 (configuration not stated)	-98.2
CN(Cc1ccncn1)C(=O)C1(Oc2ccc(Cl)cc2)CCNCC1	18.5
CCc1nc2ccccc2c(=O)n1CC1(O)CCN(C(=O)COC)CC1	-2.76
Nc1nnc(SCc2cc(=O)n3c4c(sc3n2)CCCC4)[nH]1	-4.19
Cc1nc(-c2ccc(S(=O)(=O)N3CCC4(CC3)OCCO4)cc2)co1	1.69
Cc1cc(-c2ccccc2Cl)nc(N)n1	-0.268
CS(=O)(=O)N1CCC(N2CCCC2c2ccccn2)CC1 (configuration not stated)	-7.65
Nc1cc(CCC2CN(Cc3ccc(C(=O)O)cc3)CCO2)ccn1 (configuration not stated)	6.98
CC(C)Nc1ncc(CN2C[C@@H](CN3CCC(O)CC3)[C@@H](CO)C2)cn1	18.5
CNC(=O)C1CN(c2ccnc(C)n2)CCN1Cc1ccccc1 (configuration not stated)	8.48
COc1ccc(Br)cc1CCC(=O)N1CCSCC1	5.48
Cc1ccc(CNCC(C)Oc2ccccn2)cc1 (configuration not stated)	5.4
CC(C)OCCN1CCN(C(=O)c2cccc(-n3cccn3)n2)CC1	-3.88
Cc1nn(C)c(N2CCOCC2)c1CNCC1CCN(C2CC2)C1 (configuration not stated)	-3.32
Cc1cc(O)cc2c(=O)oc(CC(C)O)cc12 (configuration not stated)	0.346
